Source: PubChem BioAssay (Johns Hopkins Ion Channel Center)
Sampled rows, rich in hits. Any-hit rate of the full collection: about 2.3%.
TRPC4 potent: positive allosteric modulators of TRPC4, primary screen, cell-based, mouse TRPC4beta, HEK293 mu-opioid, Fluo-4 calcium; B-score at 10 µM; Short transient receptor potential channel 4 (Mus musculus), Q9QUQ5; hit rate 0.42% among 310,000; DAMGO EC20, Fluo-4 Ca2+ flux; active compounds read high;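 active means B-score of calcium response area above 5 SD of library B-scores, with initial fluorescence ratio within 5 SD of library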;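 further: B-score of integrated fluorescence ratio over time as area under calcium response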
TRPC4 inh: inhibitors of mouse TRPC4 channel, primary screen, Fluo4 calcium, HEK293 TRPC4beta/mu-opioid cells | Short transient receptor potential channel 4 (Mus musculus), Q9QUQ5 | DAMGO-evoked Fluo4 calcium flux; active compounds read low | B-score at 10 µM | hit rate 0.39% among 300,000 | AID 2247, 2010;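 active means B-score over 3 SD under the library average, no early fluorescence shift, positive overall ratio signal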
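test system = HEK293 cells with stable TRPC4beta plus mu-opioid receptor expression | detection = Fluo4 Ca2+ flux fluorescence | read-out = integrated fluorescence ratio relative to baseline, converted to per-well B score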
TRPC4 agonist: activators of mouse TRPC4 channel, primary screen, Fluo4 calcium, HEK293 TRPC4beta/mu-opioid cells; Short transient receptor potential channel 4 (Mus musculus), Q9QUQ5; Fluo4 calcium fluorescence; active compounds read high; B-score at 10 µM; hit rate 0.49% among 310,000; AID 2237, 2010;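 active means B-score above 5 SD of library B-scores, and initial fluorescence ratio not above library mean plus 5 SD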;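 further: positive B-score marks a calcium rise read as TRPC4 activation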
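Assay system: HEK293 cells stably co-expressing mouse TRPC4beta and mu-opioid receptor / Timing: Fluo4 dye loading 45 min at room temperature, 110 s recording / Signal: Fluo4 calcium-sensitive dye fluorescence, kinetic, 1 Hz baseline / Read-out: integrated baseline-normalised fluorescence ratio, converted to per-well B score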
TRPC6 act: mouse TRPC6 channel activators, primary screen, cell-based, HEK293, membrane potential dye; Short transient receptor potential channel 6 (Mus musculus), Q61143; HEK293-TRPC6 membrane potential dye fluorescence; active compounds read high; B-score at 10 µM; hit rate 0.13% among 310,000;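 active means B-score of the integrated fluorescence ratio above library mean plus 3 SD, and starting fluorescence ratio within library mean plus 5 SD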;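 further: higher score means more depolarization so channel activation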
Target sequence (Q61143 whole entry, looked up): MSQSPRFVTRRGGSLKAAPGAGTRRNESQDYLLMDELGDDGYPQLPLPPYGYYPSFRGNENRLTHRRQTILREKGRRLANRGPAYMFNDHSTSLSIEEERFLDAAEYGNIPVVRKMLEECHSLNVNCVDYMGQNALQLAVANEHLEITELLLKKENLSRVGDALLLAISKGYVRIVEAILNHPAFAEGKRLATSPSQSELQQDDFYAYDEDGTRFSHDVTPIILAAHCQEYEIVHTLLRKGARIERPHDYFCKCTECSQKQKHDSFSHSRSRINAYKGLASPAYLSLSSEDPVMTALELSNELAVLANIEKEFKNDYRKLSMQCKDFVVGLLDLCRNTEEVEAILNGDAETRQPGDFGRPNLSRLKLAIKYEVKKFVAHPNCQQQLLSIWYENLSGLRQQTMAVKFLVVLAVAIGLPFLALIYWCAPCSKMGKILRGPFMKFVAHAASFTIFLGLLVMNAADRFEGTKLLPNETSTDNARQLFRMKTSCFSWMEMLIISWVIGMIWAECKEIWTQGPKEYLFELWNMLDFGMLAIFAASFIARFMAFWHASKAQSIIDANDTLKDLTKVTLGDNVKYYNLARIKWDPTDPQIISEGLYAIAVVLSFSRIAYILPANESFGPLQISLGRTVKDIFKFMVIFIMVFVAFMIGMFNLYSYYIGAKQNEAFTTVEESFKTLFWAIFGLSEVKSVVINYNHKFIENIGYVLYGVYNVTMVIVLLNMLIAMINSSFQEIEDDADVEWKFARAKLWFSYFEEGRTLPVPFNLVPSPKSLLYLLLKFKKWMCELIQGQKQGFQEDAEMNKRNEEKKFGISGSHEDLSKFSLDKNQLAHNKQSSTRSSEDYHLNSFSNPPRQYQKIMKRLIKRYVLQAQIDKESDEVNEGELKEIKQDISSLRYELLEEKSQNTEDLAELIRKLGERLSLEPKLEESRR
TRPC6 inh: mouse TRPC6 channel inhibitors, primary screen, cell-based, HEK293, membrane potential dye. Short transient receptor potential channel 6 (Mus musculus), Q61143. hit rate 1.1% among 310,000. ACh-evoked depolarization; active compounds read low. B-score at 10 µM;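 active means B-score under library mean minus 3 SD, initial fluorescence not abnormally high, positive integrated signal ratio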;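 further: B-score derived from integrated fluorescence ratio over the kinetic read; more negative B-score means stronger inhibition of depolarization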
TRPC4 spec 2: second check of whether TRPC6 inhibitors also affect mouse TRPC4; inhibition, % at 10 µM; hit rate 42% among 920; shares compounds with TRPC6 inh; HEK293 TRPC4/MOR, membrane potential dye fluorescence; channel activated by saturating DAMGO dose;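 active means compounds whose fluorescence signal differed from control wells by over 3 SD, either direction, in both duplicate plates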
TRPC4 spec: mouse TRPC4 modulation by TRPC6 hits, confirmation, selectivity assay for TRPC6 inhibitor project, cell-based, HEK293 TRPC4/mu-opioid, membrane potential dye | shares compounds with TRPC6 inh | membrane potential fluorescence | activity change, negative = inhibition, % at 10 µM | hit rate 61% among 920;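 active means rise or fall in signal beyond 3 SD of buffer-only wells in both replicate plates, either sign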;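 further: integrated kinetic ratio of fluorescence range over baseline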
HEK293 MPD ctr 2-1: nonspecific membrane potential effects, parental HEK293, confirmation, counter-screen for TRPC6 inhibitor project, cell-based, second counter screen | shares compounds with TRPC6 inh | parental HEK293 membrane potential dye fluorescence; maximal acetylcholine challenge after compound addition | hit rate 31% among 920 | signal change vs control, % at 10 µM;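 active means membrane potential signal moving either way by over 3 SD of the maximum-effect control, in both duplicate plates, meaning non-specific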
HEK293 MPD ctr-1: membrane potential modulation in parental HEK293, confirmation, counter-screen for TRPC6 inhibitor project, cell-based | shares compounds with TRPC6 inh | parental HEK293 membrane potential dye fluorescence | AID 2780, 2010 | hit rate 60% among 920 | membrane potential signal change, % at 10 µM;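 active means membrane potential signal shifting up or down by more than 3 SD of buffer-only wells, on both duplicate plates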
HEK293 MPD ctr-2: parental HEK293 membrane potential modulation, confirmation, counter-screen for TRPC6 modulator project, cell-based. shares compounds with TRPC6 inh. hit rate 51% among 2,400. membrane potential signal change, % at 10 µM. membrane potential dye fluorescence;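 active means membrane potential signal moves up or down beyond 5 SD from buffer-only wells, on both duplicate plates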
HEK293 MPD ctr 2-2: parental HEK293 nonspecific activity of TRPC6 modulators, second screen; AID 488926; hit rate 14% among 2,400; membrane potential dye fluorescence; after compound, maximal acetylcholine stimulation; inhibition, % at 10 µM; shares compounds with TRPC6 inh;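 active means membrane potential signal drops by more than 5 SD from the mean control signal, in both duplicate plates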;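 further: plate controls were acetylcholine ECmax control wells for no effect and buffer only wells for full effect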
TRPC4 ctr mod: TRPC4 modulation by TRPC6 hit compounds, confirmation, selectivity assay for TRPC6 modulator project, cell-based, HEK293 TRPC4/mu-opioid, membrane potential dye, mouse; shares compounds with TRPC6 inh; membrane potential fluorescence; percent change from control (negative = decrease, positive = increase), % at 10 µM; hit rate 69% among 2,400;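 active means membrane potential signal moved up or down beyond 5 SD of buffer control wells, in both duplicate plates, actives on both sides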;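 further: plate controls were assay buffer wells for no effect and DAMGO maximal-effect wells for full effect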
TRPC4/MOR inh 2: second check of whether TRPC6 modulators also affect mouse TRPC4 | shares compounds with TRPC6 inh | HEK293 TRPC4/mu-opioid, membrane potential dye fluorescence; stimulated with maximal-effect DAMGO | inhibition, % at 10 µM | hit rate 55% among 2,400 | AID 488928;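 active means drop in membrane potential signal beyond 5 SD of the control wells in both duplicate plates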;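 further: TRPC4 counter screen for TRPC6 hits run under conditions tuned for TRPC6 not TRPC4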
TRPC6 inh conf: mouse TRPC6 channel inhibitors, confirmation, HEK293 cells, membrane potential dye, duplicate; shares compounds with TRPC6 inh; ACh-evoked depolarization; inhibition, % at 10 µM; hit rate 43% among 3,300;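 active means fluorescence ratio falls more than 5 SD below the full-stimulation control mean, in both duplicate runs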;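 further: integrated fluorescence ratio of peak minus minimum over baseline after agonist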
TRPC6 act conf: mouse TRPC6 channel activators, confirmation, HEK293 cells, membrane potential dye, duplicate; shares compounds with TRPC6 inh; HEK293-TRPC6 membrane potential dye fluorescence, FDSS; activation, % at 10 µM; hit rate 11% among 2,800;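 active means ratio signal rise beyond 5 SD above unstimulated control wells' mean, seen in both duplicate runs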;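 further: plate controls were buffer EC0 wells for no effect and acetylcholine ECmax response for full effect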
An asterisk follows results filed as active.

Results for CCCCN1C(=S)SC(C)(C)C1/[N+]([O-])=C/c1cccnc1 (configuration not stated) ?
TRPC4 potent: inactive; TRPC4 inh: inactive; TRPC4 agonist: inactive; TRPC6 act: inactive; TRPC6 inh: -6.61*; TRPC4 spec 2: inactive; TRPC4 spec: inactive; HEK293 MPD ctr 2-1: inactive; HEK293 MPD ctr-1: inactive; TRPC6 inh conf: 56.6%*

How did CCOc1ccccc1C(C(=O)NC1CCCC1)N(Cc1ccco1)C(=O)CNC(=O)c1ccco1 (configuration not stated) do in these assays?
TRPC4 potent: inactive; TRPC4 inh: inactive; TRPC4 agonist: inactive; TRPC6 act: 13.7*; TRPC6 inh: inactive; HEK293 MPD ctr-2: 350.0%*; HEK293 MPD ctr 2-2: 90.5%*; TRPC4 ctr mod: 78.0%*; TRPC4/MOR inh 2: inactive; TRPC6 act conf: 149.5%*

How did COc1ccc(C(=O)c2c3ccc(C(F)(F)F)cc3[n+]([O-])n2CCCN)cc1 do in these assays?
TRPC4 potent: inactive; TRPC4 inh: inactive; TRPC4 agonist: inactive; TRPC6 act: inactive; TRPC6 inh: -5.69*; HEK293 MPD ctr-2: inactive; HEK293 MPD ctr 2-2: inactive; TRPC4 ctr mod: -9.5%*; TRPC4/MOR inh 2: 47.0%*; TRPC6 inh conf: 48.0%*; TRPC6 act conf: inactive

How did COc1ccc(-c2cn3cc([N+](=O)[O-])ccc3n2)cc1OC do in these assays?
TRPC4 potent: inactive; TRPC4 inh: inactive; TRPC4 agonist: inactive; TRPC6 act: inactive; TRPC6 inh: -5.05*; HEK293 MPD ctr-2: -111.0%*; HEK293 MPD ctr 2-2: inactive; TRPC4 ctr mod: -22.0%*; TRPC4/MOR inh 2: 30.0%*; TRPC6 inh conf: inactive; TRPC6 act conf: inactive

How did Cc1ccc(NS(=O)(=O)c2ccc3c(c2)CC(=O)N3)cc1C do in these assays?
TRPC4 potent: inactive; TRPC4 inh: inactive; TRPC4 agonist: inactive; TRPC6 act: inactive; TRPC6 inh: inactive

What do the screens show for `COc1ccc(N=c2cc(-c3ccc(O)cc3)oc3ccccc23)cc1`?
TRPC4 potent: inactive; TRPC4 inh: inactive; TRPC4 agonist: inactive; TRPC6 act: inactive; TRPC6 inh: -6.07*; HEK293 MPD ctr-2: -93.5%*; HEK293 MPD ctr 2-2: inactive; TRPC4 ctr mod: -28.0%*; TRPC4/MOR inh 2: 64.0%*; TRPC6 inh conf: 41.0%*; TRPC6 act conf: inactive

Results for Cc1cc(C)n2[nH]c(=O)c(N=Nc3cccc(Cl)c3)c2n1 ?
TRPC4 potent: inactive; TRPC4 inh: inactive; TRPC4 agonist: inactive; TRPC6 act: inactive; TRPC6 inh: -7.5*; HEK293 MPD ctr-2: -198.5%*; HEK293 MPD ctr 2-2: 65.0%*; TRPC4 ctr mod: -28.0%*; TRPC4/MOR inh 2: 37.0%*; TRPC6 inh conf: 46.5%*; TRPC6 act conf: inactive

Results for CCc1ccccc1S(=O)(=O)c1c(C)cc(C)nc1Cl ?
TRPC4 potent: inactive; TRPC4 inh: inactive; TRPC4 agonist: inactive; TRPC6 act: inactive; TRPC6 inh: inactive

How did COCCNC(=O)c1cc2nc(-c3ccc(F)cc3)cc(C(F)(F)F)n2n1 do in these assays?
TRPC4 potent: inactive; TRPC4 inh: inactive; TRPC4 agonist: inactive; TRPC6 act: inactive; TRPC6 inh: inactive

How did O=C(Nc1ccncc1)Nc1ccncc1 do in these assays?
TRPC4 potent: inactive; TRPC4 inh: inactive; TRPC4 agonist: inactive; TRPC6 act: inactive; TRPC6 inh: -7.47*; HEK293 MPD ctr-2: -309.5%*; HEK293 MPD ctr 2-2: 69.5%*; TRPC4 ctr mod: -50.5%*; TRPC4/MOR inh 2: 37.5%*; TRPC6 inh conf: inactive; TRPC6 act conf: inactive

What do the screens show for `Cc1ccc(Cn2c(C3CCCN3c3nc(-c4ccc(F)cc4)cs3)nc3cc(Cl)c(Cl)cc32)cc1` (configuration not stated)?
TRPC4 potent: inactive; TRPC4 inh: inactive; TRPC4 agonist: inactive; TRPC6 act: inactive; TRPC6 inh: inactive

Results for Cc1ccccc1Nc1c(-c2ccncc2)nc2ccc(Br)cn12 ?
TRPC4 potent: inactive; TRPC4 inh: inactive; TRPC4 agonist: inactive; TRPC6 act: inactive; TRPC6 inh: -7.02*; HEK293 MPD ctr-2: -131.0%*; HEK293 MPD ctr 2-2: inactive; TRPC4 ctr mod: -39.0%*; TRPC4/MOR inh 2: 93.5%*; TRPC6 inh conf: 63.5%*; TRPC6 act conf: inactive

What do the screens show for `CC(=O)N1CCc2cc(S(=O)(=O)NCC(=O)NCc3ccc(Cl)cc3)ccc21`?
TRPC4 potent: inactive; TRPC4 inh: inactive; TRPC4 agonist: inactive; TRPC6 act: inactive; TRPC6 inh: inactive
